Laboratory results published in PubChem BioAssay.
The source made the active and inactive calls.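 Rule for the calls, unless noted: active = fluorescence slope after compound addition differing from the mean of all tested samples at 99.7% confidence, mostly higher but some lower; inactive = the rest.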

What was measured:
[1] = inhibitors of TNFa-induced NFkB p65 translocation, primary screen, imaging, HUVEC, MLSMR starter and 10KST1 sets (AID 438;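 active = inhibition above 20% together with a positive visual image hit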;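 note: compound added about 3h40 before a 20 min TNFalpha stimulation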;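 for inhibition: signal is the nuclear over cytoplasmic p65 intensity ratio per well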); conditions: HUVEC TNFa-induced p65 nuclear translocation; cell count: measured here: nuclei count (cytotoxicity indicator), at 2.08 µM; inhibition: at 2 µM, stronger effect = higher value, 0% TNFa-plus-vehicle, 100% no-TNFa wells
[2] = reduction of polyQ htt aggregates in cells – imaging, exon1htt(103Q)mCFP cells, high-content imaging, primary screen (AID 483;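 active = visual image review flags a hit and inhibition of aggregation exceeds 20%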;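 note: compound exposure lasted 3 days before fixation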;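 for nuclei count: percent of the per-plate median nuclei count of sample wells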); conditions: exon1htt(103Q)mCFP cell line, aggregate imaging, at 2 µM; inhibition of aggregation: stronger effect = higher value; nuclei count: measured here: cell count, toxicity
[3] = endothelial E-selectin expression blockers – imaging, HUVEC, immunofluorescence, MLSMR starter and 10KST1 sets, primary screen (AID 487;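 active = visually confirmed hit in the image check and inhibition above 20%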;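 for inhibition: signal is fraction of cell area covered by stained E-selectin grains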;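 for nuclei count: 100% = median nuclei count of all wells on the same plate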); conditions: HUVEC TNFalpha-induced E-selectin immunofluorescence imaging, at 2 µM; inhibition: stronger effect = higher value; nuclei count: measured here: cell number, toxicity
[4] = target: Voltage-gated potassium channel subunit beta-2 (Rattus norvegicus) (UniProt P62483); assay: inhibitors of rat Kvbeta2 reductase activity – biochemical, NADPH fluorescence, primary screen (AID 622;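 active = fluorescence slope higher than the sample average by over 3 SD, cut at about -0.22 in these data, passing the limit was not always enough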;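 note: slope of raw intensity against log time taken from 70 to 1610 s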); conditions: recombinant KvBeta, 4-cyanobenzaldehyde reduction, at 10 µM, stronger effect = higher value
Chain of Voltage-gated potassium channel subunit beta-2 (Rattus norvegicus) (P62483 whole entry, looked up): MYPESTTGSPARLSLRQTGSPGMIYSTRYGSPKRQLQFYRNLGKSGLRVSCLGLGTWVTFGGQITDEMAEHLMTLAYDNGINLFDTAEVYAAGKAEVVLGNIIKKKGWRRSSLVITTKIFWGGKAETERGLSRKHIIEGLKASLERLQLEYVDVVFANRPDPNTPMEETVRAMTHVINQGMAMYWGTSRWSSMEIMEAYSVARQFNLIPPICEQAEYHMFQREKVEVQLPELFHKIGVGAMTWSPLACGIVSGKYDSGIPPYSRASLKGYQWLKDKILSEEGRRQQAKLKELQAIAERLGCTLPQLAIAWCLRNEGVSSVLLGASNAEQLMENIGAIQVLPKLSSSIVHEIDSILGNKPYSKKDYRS

[5] = target: Voltage-gated potassium channel subunit beta-2 (Rattus norvegicus) (UniProt P62483); assay: enhancers of rat Kvbeta2 NADPH turnover – biochemical, NADPH fluorescence, primary screen (AID 623;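 active = NADPH fluorescence slope more negative than the mean of all samples by about 3 SD, 99.7% confidence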;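 note: fluorescence intensity change per second fitted from 20 to 320 s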); conditions: Recombinant KvBeta, NADPH fluorescence decrease slope, 10 min; at 10 µM; stronger effect = lower value
[6] = target: Muscarinic acetylcholine receptor M4 (Homo sapiens) (UniProt P08173); assay: M4-linked GIRK flux change, two-sided – cell-based, HEK293 M4/GIRK, thallium flux, BTC-AM, M4 allosteric agonist project, primary screen (AID 625); conditions: at 10 µM, actives lie on both sides;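 note: thallium influx through GIRK channels coupled to M4 in HEK293 cells with BTC-AM dye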
Chain of Muscarinic acetylcholine receptor M4 (Homo sapiens) (P08173 whole entry, looked up): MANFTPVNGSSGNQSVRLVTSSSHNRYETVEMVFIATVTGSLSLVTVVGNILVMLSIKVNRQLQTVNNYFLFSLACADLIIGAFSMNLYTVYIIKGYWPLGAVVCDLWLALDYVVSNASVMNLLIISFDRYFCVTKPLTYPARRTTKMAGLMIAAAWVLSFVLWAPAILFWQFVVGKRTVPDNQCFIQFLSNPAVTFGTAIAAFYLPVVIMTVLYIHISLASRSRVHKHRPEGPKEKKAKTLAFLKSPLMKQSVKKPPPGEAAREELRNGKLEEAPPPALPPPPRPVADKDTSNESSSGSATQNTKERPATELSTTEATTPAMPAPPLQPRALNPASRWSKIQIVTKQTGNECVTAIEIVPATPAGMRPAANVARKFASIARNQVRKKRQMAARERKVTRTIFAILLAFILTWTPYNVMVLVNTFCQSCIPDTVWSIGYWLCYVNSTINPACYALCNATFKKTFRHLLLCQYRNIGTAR
Procedure, shortened: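 Material – HEK293 cells with M4 receptor and GIRK channels · Buffer or medium – pH 7.3 thallium assay buffer · Doses – one dose, 10 µM final · Timing – cells overnight at 37 °C, BTC-AM loading 1 h, reads 2 min total · Measured by – kinetic fluorescence with BTC-AM dye · Controls – carbachol and DMSO controls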

[7] = blockers of RIG-like receptor reporter activation – cell-based, Sendai virus stimulus, luciferase, 10K MLSCN set, TLR/RLR signaling modifier project, primary screen (AID 602276;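 active = inhibition at or above 50% at 10 µM; inactive = inhibition below 50%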;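 note: firefly luciferase from ISG56 promoter only with Renilla not read in this screen; 0% = Sendai virus plus DMSO and 100% = medium plus DMSO without virus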); conditions: HEK293 RL24 IRF3 luciferase reporter, at 10 µM, stronger effect = higher value
[8] = TLR3 IRF3 reporter activation blockers – cell-based, poly I:C stimulus, luciferase, 10K MLSCN set, primary screen (AID 602277;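 active = inhibition of the reporter signal at or above 50%; inactive = inhibition below 50%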); conditions: HEK293-TLR3 RL24 IRF3 luciferase reporter, at 10 µM, stronger effect = higher value

SMILES	cell count [1]	inhibition [1]	inhibition of aggregation [2]	nuclei count [2] [%]	inhibition [3]	nuclei count [3] [%]	fluorescence slope [4]	NADPH fluorescence slope [5]	fluorescence slope [6]	inhibition [7]	inhibition [8]
Cc1ccccc1CSCC(=O)c1c(N)n(C)c(=O)n(C)c1=O	395	2.8% (inactive)	-5.9% (inactive)	96.5	34.1% (inactive)	103	-0.475 (inactive)	3.9e-05 (inactive)	0.00961 (inactive)	-5.02% (inactive)	-20.8% (inactive)
CCOC(=O)Cn1nnnc1CN(Cc1ccc(OC)cc1)Cc1cc2cc(C)cc(C)c2[nH]c1=O	614	6.2% (inactive)	-1.3% (inactive)	117	-50.4% (inactive)	117	-0.595 (inactive)	-3.9e-05 (inactive)	0.00531 (inactive)	-8.1% (inactive)	-1.09% (inactive)
Cn1c(=O)c2ncn(CC(=O)NCCOc3ccccc3)c2n(C)c1=O	503	-4.4% (inactive)	-3.1% (inactive)	98	43% (inactive)	91.5	-0.52 (inactive)	2.9e-06 (inactive)	0.00467 (inactive)	18% (inactive)	14.3% (inactive)
FC(F)(F)C(F)(F)C(F)(F)c1nnc2ccc(N3CCOCC3)nn12	420	7.9% (inactive)	-8.6% (inactive)	102	-41.2% (inactive)	111	-0.51 (inactive)	7.7e-05 (inactive)	0.0046 (inactive)	-12% (inactive)	-3.61% (inactive)
O=C(O)C1CSC2c3ccccc3C(=O)N12 (stereo not drawn)	729	-4.7% (inactive)	-3.2% (inactive)	96.3	-66.8% (inactive)	107	-0.577 (inactive)	-6.7e-06 (inactive)	0.00676 (inactive)	11.2% (inactive)	19% (inactive)
CC1(C)CC(=O)C(C=NCCc2ccc(S(N)(=O)=O)cc2)=C(O)C1	601	-6.1% (inactive)	-14.5% (inactive)	114	-11.3% (inactive)	102	-0.426 (inactive)	-8.3e-05 (inactive)	0.00589 (inactive)	13.2% (inactive)	20.3% (inactive)
CCOc1cccc(OCCOCCN2CCCC2)c1	802	0.5% (inactive)	2.1% (inactive)	79.5	-29.7% (inactive)	103	-0.229 (inactive)	-1.9e-05 (inactive)	0.00581 (inactive)	14.6% (inactive)	13.2% (inactive)
COC(=O)c1ccc(CSc2nc3ccccc3c(=O)n2Cc2ccco2)o1	414	2.6% (inactive)	-12.9% (inactive)	111	1.8% (inactive)	114	-0.563 (inactive)	-1.4e-05 (inactive)	0.00748 (inactive)	6.37% (inactive)	-5.19% (inactive)
CCCn1c(=O)c2ccccc2n2c(SCc3cc(=O)n4ccsc4n3)nnc12	556	-10.8% (inactive)	-7% (inactive)	90.4	-8.3% (inactive)	136	-0.479 (inactive)	1.9e-05 (inactive)	0.00554 (inactive)	1.22% (inactive)	12% (inactive)
O=C(COC(=O)C1(c2ccccc2F)CCCC1)NC1CCS(=O)(=O)C1 (stereo not drawn)	804	-6.9% (inactive)	-2.4% (inactive)	124	-14.4% (inactive)	106	-0.578 (inactive)	-7.2e-06 (inactive)	0.00752 (inactive)	-1.97% (inactive)	9.43% (inactive)
Cc1ccc(-c2c3c(=O)n(C)c(=O)n(C)c3cn2CCCN2CCOCC2)cc1	761	4.5% (inactive)	1.2% (inactive)	92.9	-32% (inactive)	116	-0.414 (inactive)	2.2e-05 (inactive)	0.00744 (inactive)	10.9% (inactive)	18.9% (inactive)
CCOC(=O)CC1(CC(=O)OCC)NC(=O)c2c(C)sc(C(=O)OCC)c2N1	704	-3.5% (inactive)	16% (inactive)	94.4	3.1% (inactive)	112	-0.402 (inactive)	-3.3e-06 (inactive)	0.00375 (inactive)	10.5% (inactive)	17% (inactive)
CCNC(=O)c1ccc(NS(=O)(=O)c2ccccc2)cc1	340	-4.8% (inactive)	16% (inactive)	123	-44.8% (inactive)	102	-0.551 (inactive)	-0.000105 (inactive)	0.00291 (inactive)	13.3% (inactive)	12.4% (inactive)
COCCn1cc(C(=O)NCCCN2CCC(C)CC2)c2c3ccccc3n(C)c2c1=O	493	2.1% (inactive)	-2.6% (inactive)	110	-38.5% (inactive)	115	-0.562 (inactive)	-5.2e-05 (inactive)	0.00626 (inactive)	0.372% (inactive)	16.6% (inactive)
CCS(=O)(=O)N1CCC(C(=O)NCc2cccs2)CC1	683	-5.9% (inactive)	12.4% (inactive)	77.5	-111% (inactive)	102	-0.549 (inactive)	-2e-05 (inactive)	0.00636 (inactive)	5.97% (inactive)	13.7% (inactive)
Cc1[nH]c(=O)[nH]c(=O)c1S(=O)(=O)Nc1ccc(Oc2ccccc2)cc1	638	-3.2% (inactive)	-7.6% (inactive)	117	-25.8% (inactive)	107	-0.574 (inactive)	-2.9e-05 (inactive)	0.00503 (inactive)	19.8% (inactive)	24.8% (inactive)
CN(C(=O)c1ccccn1)c1nnc(-c2ccncc2)s1	551	5% (inactive)	-7.6% (inactive)	111	-35.7% (inactive)	109	-0.267 (inactive)	-1.3e-05 (inactive)	0.00597 (inactive)	6.96% (inactive)	-3.15% (inactive)
CCCN(CCC)CCNC(=O)C(NS(=O)(=O)c1ccc2c(c1)CCC(=O)N2)c1ccccc1 (stereo not drawn)	524	0.7% (inactive)	-8.1% (inactive)	98.1	-17.1% (inactive)	112	-0.555 (inactive)	-5e-05 (inactive)	0.00588 (inactive)	8.32% (inactive)	24.9% (inactive)
CCn1c(=N)n(CC(O)COc2cccc(C)c2)c2ccccc21 (stereo not drawn)	289	-4.7% (inactive)	-15.2% (inactive)	94.9	-9.5% (inactive)	112	-0.517 (inactive)	4.3e-05 (inactive)	0.00395 (inactive)	-0.649% (inactive)	-11.2% (inactive)
Cc1ccc(F)cc1NC(=O)c1cccc2nccnc12	532	-45.9% (inactive)	-49.2% (inactive)	13.4	-61% (inactive)	108	-0.554 (inactive)	2e-05 (inactive)	0.00494 (inactive)	-11.7% (inactive)	-19.2% (inactive)
CCN1CCN(CCCNC(=O)c2cn(CCOC)c(=O)c3c2c2ccccc2n3C)CC1	451	-6.3% (inactive)	5.8% (inactive)	103	-2.9% (inactive)	106	-0.569 (inactive)	-1.9e-06 (inactive)	0.00513 (inactive)	-6.82% (inactive)	0.455% (inactive)
CNC(=O)c1ccccc1NC(=O)c1c(O)c2c([nH]c1=O)CCCC2	433	16.6% (inactive)	-9.3% (inactive)	98.8	-19.5% (inactive)	108	-0.47 (inactive)	-5.8e-05 (inactive)	0.00682 (inactive)	4.16% (inactive)	16.9% (inactive)
COCCn1c(=O)[nH]c2cc(C(=O)NCCCN3CCN(c4ccc(F)cc4)CC3)ccc2c1=O	333	21.3% (inactive)	-5.1% (inactive)	107	-22.8% (inactive)	111	-0.472 (inactive)	-3.1e-05 (inactive)	0.00483 (inactive)	16.2% (inactive)	9.46% (inactive)
COC(=O)c1ccccc1S(=O)(=O)N(CCCN1CCOCC1)Cc1cccs1	328	2.1% (inactive)	2.9% (inactive)	104	-43.1% (inactive)	115	-0.502 (inactive)	1.2e-05 (inactive)	0.00684 (inactive)	14% (inactive)	19.2% (inactive)
COc1ccc(OC)c(C2=NOC(C(=O)NCCN3CCOCC3)C2)c1 (stereo not drawn)	715	-22.4% (inactive)	12.9% (inactive)	96	-20.4% (inactive)	85.7	-0.62 (inactive)	3.7e-06 (inactive)	0.00547 (inactive)	17.7% (inactive)	25% (inactive)
CC(NC(=O)OCc1ccccc1)C(=O)N1CC(O)CC1C(=O)O (stereo not drawn)	280	0.9% (inactive)	2.6% (inactive)	79.3	26.8% (inactive)	85.4	-0.562 (inactive)	-1.6e-05 (inactive)	0.00618 (inactive)	16.9% (inactive)	22.2% (inactive)
CCOc1cc(C)c(Cl)cc1S(=O)(=O)N(C)C	682	-14.7% (inactive)	-26.4% (inactive)	113	-5.4% (inactive)	99.4	-0.565 (inactive)	-5.1e-05 (inactive)	0.00578 (inactive)	20.4% (inactive)	22.4% (inactive)
CCC(Sc1ccc(C(=O)O)cc1)C(=O)O (stereo not drawn)	319	-1.8% (inactive)	-13.8% (inactive)	110	-40.5% (inactive)	109	-0.566 (inactive)	-2.4e-05 (inactive)	0.0053 (inactive)	1.75% (inactive)	7.14% (inactive)
